Test system: Japanese patients with solid tumors
Assay: Phase I safety: drug-related adverse events, DLT, MTD, recommended dose
Assay type: in vivo, human
Conditions: for Recommended dosage: after-meal conditions
Summary of the method: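 Dose escalation used three-patient cohorts, alternating b.i.d. and t.i.d., starting at 200 mg/m2 b.i.d. Oral dosing was by body surface area for 28 days continuously. b.i.d. doses were taken within 1 h after meals, about 12 h apart; t.i.d. doses about 6 or 12 h apart. Patients were assessed at least weekly and graded by NCI-CTC v2.0. DLT: grade ≥3 non-haematological or grade ≥4 haematological drug-related event. MTD: DLT in 2/3 or 3/6 patients.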

[1] = b.i.d. 400 mg/m^2 × 2, n = 6, G3
[2] = b.i.d. 500 mg/m^2 × 2, n = 3, G1
[3] = b.i.d. 500 mg/m^2 × 2, n = 3, G2
[4] = t.i.d. 200 mg/m^2 × 3, n = 6, G1
[5] = t.i.d. 200 mg/m^2 × 3, n = 6, G2
[6] = t.i.d. 400 mg/m^2 × 3, n = 6, G1
[7] = t.i.d. 400 mg/m^2 × 3, n = 6, G2
[8] = t.i.d. 400 mg/m^2 × 3, n = 6, G4

Cc1[nH]c(/C=C2\C(=O)Nc3ccccc32)c(C)c1CCC(=O)O [TSU-68, (Z)-5-[(1,2-dihydro-2-oxo-3H-indol-3-ylidene)methyl]-2,4-dimethyl-1H-pyrrole-3-propanoic acid]
≤ 400 mg/m^2: Recommended dosage (b.i.d.) | Recommended dosage (t.i.d.)
400 mg/body: Recommended dose suggested by the Independent Data Monitoring Committee (b.i.d. after meals)
6: Number of patients with drug-related Discoloration urine/stool [4] | Number of patients with drug-related Malaise [4] | Number of patients with drug-related Discoloration urine/stool [6]
1: Number of patients with drug-related Hypoxia [1] | Number of patients with drug-related Pleural effusion [1] | Number of patients with drug-related Abdominal pain upper [2] | Number of patients with drug-related Alkaline phosphatase increased [2] | Number of patients with drug-related Blood albumin decreased [2] | Number of patients with drug-related Diarrhea [2] | Number of patients with drug-related Face edema [2] | Number of patients with drug-related Headache [2] | Number of patients with drug-related Pleural effusion [2] | Number of patients with drug-related Serum total protein decreased [2] | Number of patients with drug-related Abdominal pain upper [3] | Number of patients with drug-related Headache [3] | Number of patients with drug-related Serum total protein decreased [3] | No. maximum grade (patients, drug-related adverse events) [4] | Number of patients with drug-related Abdominal pain [4] | Number of patients with drug-related Nauseous [4] | Number of patients with drug-related Pleural effusion [4] | Number of patients with drug-related Serum total protein decreased [4] | Number of patients with drug-related γ-glutamyltransferase increased [4] | Number of patients with drug-related Back pain [5] | Number of patients with drug-related Blood albumin decreased [5] | Number of patients with drug-related Diarrhea [5] | Number of patients with drug-related Abdominal pain [6] | Number of patients with drug-related Anorexia [6] | Number of patients with drug-related Nauseous [6] | Number of patients with drug-related Pleural effusion [6] | Number of patients with drug-related Serum total protein decreased [6] | Number of patients with drug-related Alkaline phosphatase increased [7] | Number of patients with drug-related Anorexia [7] | Number of patients with drug-related Diarrhea [7] | No. maximum grade (patients, drug-related adverse events) [8] | Number of patients with drug-related Pericardial effusion [8]
not reached: MTD (maximum tolerated dose) (t.i.d. after meals, up to 400 mg/m^2)
3: Number of patients with drug-related Discoloration urine/stool [2] | Number of patients with drug-related Malaise [2] | Number of patients with drug-related Nauseous [2] | No. maximum grade (patients, drug-related adverse events) [3] | Number of patients with drug-related Vomiting [4] | Number of patients with drug-related Blood albumin decreased [6] | Number of patients with drug-related Diarrhea [6] | Number of patients with drug-related Face edema [6] | Number of patients with drug-related Malaise [6]
0: No. maximum grade (patients, drug-related adverse events) (b.i.d. 400 mg/m^2 × 2, n = 6, G4) | No. maximum grade (patients, drug-related adverse events) [2] | No. maximum grade (patients, drug-related adverse events) (b.i.d. 500 mg/m^2 × 2, n = 3, G3) | No. maximum grade (patients, drug-related adverse events) (b.i.d. 500 mg/m^2 × 2, n = 3, G4) | No. maximum grade (patients, drug-related adverse events) (t.i.d. 200 mg/m^2 × 3, n = 6, G3) | No. maximum grade (patients, drug-related adverse events) (t.i.d. 200 mg/m^2 × 3, n = 6, G4) | No. maximum grade (patients, drug-related adverse events) [6] | No. maximum grade (patients, drug-related adverse events) (t.i.d. 400 mg/m^2 × 3, n = 6, G3)
4: Number of patients with drug-related Diarrhea [4]
5: Number of patients with drug-related Blood albumin decreased [4] | No. maximum grade (patients, drug-related adverse events) [5] | No. maximum grade (patients, drug-related adverse events) [7]
2: Number of patients with drug-related Anorexia [2] | Number of patients with drug-related Vomiting [2] | Number of patients with drug-related Blood albumin decreased [3] | Number of patients with drug-related Alkaline phosphatase increased [4] | Number of patients with drug-related Anorexia [4] | Number of patients with drug-related Face edema [4] | Number of patients with drug-related Abdominal pain [5] | Number of patients with drug-related Abdominal pain upper [5] | Number of patients with drug-related Alkaline phosphatase increased [6] | Number of patients with drug-related Headache [6] | Number of patients with drug-related γ-glutamyltransferase increased [6] | Number of patients with drug-related Abdominal pain [7] | Number of patients with drug-related Back pain [7] | Number of patients with drug-related Blood albumin decreased [7]
